From ChEMBL document CHEMBL3525967, “In vitro glucuronidation of the antibacterial triclocarban and its oxidative metabolites” (Drug Metab Dispos, 2012)
pIC50: −log10 of the molar value. Values belong to the molecule of their own block, whether it stands above or below them.

Key:
Liver microsome [1] = assay: Intrinsic clearance in human liver microsomes after 30 mins by LC-ESI-MS analysis; assay type: ADME; conditions: 0.5 h
How it was run: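 2'-OH-TCC at 0.2, 0.5, 1, 2, 3, 5, 10 and 50 µM incubated with liver microsomes (alamethicin, MgCl2, saccharolactone, UDPGA; 37 °C), sampled at 5, 10, 15 and 30 min. Samples ≥5 µM diluted 1:9 in ACN; LC-ESI-MS. KM and vmax fitted from rate vs concentration; intrinsic clearance derived from these; mean and SD of three.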

Liver microsome [2] = assay: Drug metabolism in Sprague-Dawley rat liver microsomes assessed as retention time at 10 uM by LC-UV-MS method in presence of UDPGA; assay type: ADME
[3] = Inhibition of human recombinant soluble epoxide hydrolase using CMNPC as substrate
[4] = Drug excretion in monkey urine; assay type: ADME, tissue-based, Macaca mulatta; conditions: rhesus monkey, read-out: Drug excretion
[5] = molecular target: T1, UDP-glucuronosyltransferase 1A1 (Homo sapiens, UniProt P22309); assay: Drug metabolism assessed as human UGT1A1-mediated N-glucuronide-triclocarban formation expressed in baculovirus infected insect sf9 cells incubated for 5 mins prior to UDPGA addition measured after 5 to 30 mins by LC-UV analysis; assay type: ADME
T1 sequence (P22309 whole entry): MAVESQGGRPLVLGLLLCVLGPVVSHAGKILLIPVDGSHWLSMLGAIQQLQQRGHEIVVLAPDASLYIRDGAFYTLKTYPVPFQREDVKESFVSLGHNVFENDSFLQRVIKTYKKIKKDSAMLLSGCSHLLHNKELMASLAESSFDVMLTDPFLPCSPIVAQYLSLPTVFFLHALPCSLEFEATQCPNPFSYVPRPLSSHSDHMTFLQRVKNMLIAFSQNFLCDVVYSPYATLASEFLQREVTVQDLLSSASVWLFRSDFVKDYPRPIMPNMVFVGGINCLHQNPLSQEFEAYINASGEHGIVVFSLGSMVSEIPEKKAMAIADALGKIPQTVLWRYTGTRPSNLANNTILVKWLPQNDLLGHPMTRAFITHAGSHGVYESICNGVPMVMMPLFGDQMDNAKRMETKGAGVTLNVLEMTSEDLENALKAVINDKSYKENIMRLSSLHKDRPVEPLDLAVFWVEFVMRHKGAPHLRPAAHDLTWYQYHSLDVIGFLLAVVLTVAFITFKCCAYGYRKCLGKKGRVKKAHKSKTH
How it was run: (§1)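 Microsomes or UGT Supersomes (5 µg protein) were held 15 min on ice with alamethicin in 100 mM potassium phosphate pH 7.4. TCC was added at 10 µM (2% DMSO) with 10 mM MgCl2 and 10 mM saccharolactone, pre-warmed 5 min at 37 °C, then started with UDPGA. Samples at 5, 10, 15 and 30 min were quenched in ACN. Product was read by LC-UV at 265 nm; rate came from regression over time, three incubations.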

[6] = molecular target: T2, UDP-glucuronosyltransferase 1A9 (Homo sapiens, UniProt O60656); assay: Drug metabolism assessed as human UGT1A9-mediated N-glucuronide-triclocarban formation expressed in baculovirus infected insect sf9 cells incubated for 5 mins prior to UDPGA addition measured after 5 to 30 mins by LC-UV analysis; assay type: ADME; how it was run: as §1
T2 sequence (O60656 whole entry): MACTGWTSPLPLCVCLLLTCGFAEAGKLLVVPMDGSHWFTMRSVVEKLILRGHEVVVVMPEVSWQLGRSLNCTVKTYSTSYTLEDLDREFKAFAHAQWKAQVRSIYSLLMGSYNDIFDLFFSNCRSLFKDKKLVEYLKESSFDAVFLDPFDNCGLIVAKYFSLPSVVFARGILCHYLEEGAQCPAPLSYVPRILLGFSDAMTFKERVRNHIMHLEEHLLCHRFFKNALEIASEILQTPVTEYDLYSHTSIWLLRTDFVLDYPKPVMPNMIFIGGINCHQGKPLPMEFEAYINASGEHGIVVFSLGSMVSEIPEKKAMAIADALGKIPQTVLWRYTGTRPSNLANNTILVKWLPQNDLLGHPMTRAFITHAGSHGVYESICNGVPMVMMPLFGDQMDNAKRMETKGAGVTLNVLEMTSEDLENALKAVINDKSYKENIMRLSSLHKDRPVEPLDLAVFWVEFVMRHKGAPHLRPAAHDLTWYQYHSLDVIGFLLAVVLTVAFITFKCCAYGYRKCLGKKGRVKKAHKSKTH

[7] = Drug metabolism in cynomolgus monkey liver microsomes assessed as N'-glucuronide-triclocarban formation incubated for 5 mins prior to UDPGA addition measured after 5 to 30 mins by LC-UV analysis; assay type: ADME, Macaca fascicularis; how it was run: as §1
[8] = Drug excretion in Swiss webster mouse urine assessed as 6-O-glucuronide-triclocarban formation at 5 mg/kg, po by LC-MS analysis; assay type: ADME, organism-based; design: dose 5 mg/kg, route oral; conditions: in vivo
How it was run: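 Mice were housed two per metabolic cage, with blank urine collected over the 24 h before dosing. TCC was given by oral gavage as a 1 mg/mL solution in 20/80 DMSO/PEG400 (v/v) at 5 mg/kg. Urine was collected at 0-24 h and 24-48 h and analysed by online LC-MS. Values are the mean of two independent experiments.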

[9] = molecular target: T3, UDP-glucuronosyltransferase 2B7 (Homo sapiens, UniProt P16662); assay: Drug metabolism assessed as human UGT2B7-mediated N'-glucuronide-triclocarban formation expressed in baculovirus infected insect sf9 cells incubated for 5 mins prior to UDPGA addition measured after 5 to 30 mins by LC-UV analysis; assay type: ADME; how it was run: as §1
T3 sequence (P16662 whole entry): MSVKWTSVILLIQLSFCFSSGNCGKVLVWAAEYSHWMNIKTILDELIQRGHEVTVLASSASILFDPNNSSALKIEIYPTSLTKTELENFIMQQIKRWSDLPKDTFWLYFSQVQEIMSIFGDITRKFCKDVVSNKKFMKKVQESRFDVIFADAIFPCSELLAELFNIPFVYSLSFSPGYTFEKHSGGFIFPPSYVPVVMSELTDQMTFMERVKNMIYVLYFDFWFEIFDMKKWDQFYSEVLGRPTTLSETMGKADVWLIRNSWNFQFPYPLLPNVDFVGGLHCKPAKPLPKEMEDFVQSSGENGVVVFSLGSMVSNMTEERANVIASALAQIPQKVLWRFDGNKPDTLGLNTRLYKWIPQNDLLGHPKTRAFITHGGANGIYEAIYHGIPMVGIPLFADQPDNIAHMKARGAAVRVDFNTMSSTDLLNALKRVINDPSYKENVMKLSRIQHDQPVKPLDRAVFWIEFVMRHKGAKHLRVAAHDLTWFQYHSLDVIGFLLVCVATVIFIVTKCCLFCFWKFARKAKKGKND

- CLH (Liver microsome [1]): 1740 µL/min/mg
SMILES: O=C(Nc1ccc(Cl)c(Cl)c1)Nc1ccc(Cl)cc1O

- Retention_time (Liver microsome [2]): 2.26 min
SMILES: O=C(Nc1ccc(Cl)c(O)c1)Nc1ccc(Cl)c(Cl)c1

SMILES: O=C(Nc1ccc(Cl)cc1)Nc1ccc(Cl)c(Cl)c1 [TRICLOCARBAN]
- pIC50 [3]: 7.62
- dose excreted [4]: 25%
- Drug metabolism [5]: metabolite_not_detected
- Drug metabolism [6]: metabolite_not_detected
- Drug metabolism [7]: metabolite_not_detected
- Drug excretion [8]: metabolite_detected
- Drug metabolism [9]: metabolite_not_detected
